Hits are enriched below; roughly 2.3% of the tested compounds scored in any of these assays.
Arbovirus anti: arbovirus infection inhibition | inhibition, % at 10 µM | actives 0.37% (n = 200,000) | AID 1251 | arbovirus infection cell-based antiviral screen; in the data active = inhibition above about 30%
ABCB1 inh: blocks JC-1 efflux by human ABCB1 transporter. P08183. CCRF-Adr cells, flow cytometry. AID 1326. inhibition, % at 6.6 µM. actives 0.067% (n = 190,000); in the data active = inhibition above about 40%;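 also: higher value means more JC-1 retained so stronger ABCB1 efflux block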
ABCG2 block: human ABCG2 inhibition, ABCB1 as counter-screen; IgMXP3 cells, JC-1 efflux, flow cytometry; inhibition, % at 6.6 µM; actives 0.1% (n = 190,000); AID 1325;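 active = inhibition above 80%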
Target sequence (Q9UNQ0 whole entry, looked up): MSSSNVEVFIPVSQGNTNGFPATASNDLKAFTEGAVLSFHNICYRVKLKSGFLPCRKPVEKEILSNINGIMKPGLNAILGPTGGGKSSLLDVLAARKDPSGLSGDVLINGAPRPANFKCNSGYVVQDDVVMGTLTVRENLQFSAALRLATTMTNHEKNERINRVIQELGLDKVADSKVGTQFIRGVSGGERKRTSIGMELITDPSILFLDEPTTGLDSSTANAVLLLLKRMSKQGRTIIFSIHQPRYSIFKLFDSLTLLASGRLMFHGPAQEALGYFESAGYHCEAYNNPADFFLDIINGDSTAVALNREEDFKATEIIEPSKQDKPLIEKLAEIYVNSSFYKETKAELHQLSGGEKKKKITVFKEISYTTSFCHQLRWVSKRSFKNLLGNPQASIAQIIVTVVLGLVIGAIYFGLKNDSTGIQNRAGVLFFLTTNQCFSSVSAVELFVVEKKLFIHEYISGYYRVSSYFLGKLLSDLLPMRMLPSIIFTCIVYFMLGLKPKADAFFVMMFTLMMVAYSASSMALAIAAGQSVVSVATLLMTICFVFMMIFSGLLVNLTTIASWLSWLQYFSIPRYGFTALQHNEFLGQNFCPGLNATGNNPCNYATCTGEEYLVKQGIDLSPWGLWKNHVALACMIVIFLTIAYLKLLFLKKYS
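Assay system – ABCG2 IgMXP3 and barcoded ABCB1 CCRF-Adr cell mix · Input – 3 million cells/mL in well · Reagent – JC-1 fluorescent substrate · Compound – single test compound dose, 6.6 µM final · Timing – 10 min exposure at 25 °C with rotation, no wash · Detection – flow cytometry of retained JC-1 fluorescence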
RAM network inh: blocks the yeast RAM network; S. cerevisiae dse1pr::URA3 reporter, 5-FOA growth OD615, 2 d; analog-sensitive cbk1-as2 kinase mutant strain; inhibition, % at 50 µM; actives 1.8% (n = 190,000);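 active = inhibition above a set limit, 3 SD over mean compound inhibition, cut at about 8.4% in these data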;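 also: inhibition rescues growth on 5-FOA so higher OD means more RAM inhibition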
Large screens that a line does not name were inactive.

CC(C)OC(=O)CSc1nc2c(c(C3CC=CCC3)c1C#N)CCC2 (stereo not drawn)	RAM network inh 11
CCOC(=O)c1cnn(-c2nc(-c3ccccc3)cs2)c1C(F)(F)F	RAM network inh 10
O=[N+]([O-])c1ccc(/C=C/C2=NN(c3ccccc3)C(c3ccco3)C2)cc1 (stereo not drawn)	ABCB1 inh active, ABCG2 block active
CN(Cc1ccccc1)C(=O)CNC(=O)Cn1cnc2ccccc2c1=O	none
Oc1ccc(C2=Nn3c(nnc3-c3ccco3)SC2)cc1O	none
COc1cc(/C=c2\sc3nc(-c4ccncc4)nn3c2=O)ccc1OC(C)=O	none
CSCCC(NS(=O)(=O)c1ccc(Cl)cc1)C(=O)OCc1cccc(Cl)c1 (stereo not drawn)	RAM network inh 8.5
C/C(=N\NC(=O)c1ccccc1)c1nc2ccccc2n1C	Arbovirus anti 41.4
COCCn1c(SCc2nc3scc(-c4ccc(Cl)cc4)c3c(=O)[nH]2)nnc1-c1cccc(C)c1	Arbovirus anti 32
COc1cc(O)c2c(c1)OC(C)(C)CC2=O	none
C=CCN(c1cccc(C(F)(F)F)c1)S(=O)(=O)c1cccc(C(=O)OCC(=O)NC)c1	none
O=C(Nc1cccc(C(F)(F)F)c1)NC1CCCCC1	none
COCCN1C(=O)/C(=C/c2ccc(Oc3ccc([N+](=O)[O-])cn3)c(OC)c2)SC1=Nc1ccccc1	Arbovirus anti 32
CC/C(=N\OC(=O)c1ccc(OC(C)C)cc1)c1ccc(C)cc1	none
CCOC(=O)/C=C(/C)N1N=C(c2ccc(OC)cc2)CC1c1cccc([N+](=O)[O-])c1 (stereo not drawn)	none
COc1ccc(-c2cc(-c3ccc(Br)cc3)nc3ncnn23)cc1OC	Arbovirus anti 72
Cc1ccc(-c2csc3ncnc(NS(=O)(=O)c4ccc(Cl)cc4)c23)cc1	Arbovirus anti 45.9, RAM network inh 9.2
O=[N+]([O-])c1ccc2nc(SCc3ccccc3Cl)sc2c1	RAM network inh 9.6
O=C(COC(=O)CCc1c[nH]c2ccccc12)NCc1ccc2c(c1)OCO2	none
O=C(Nc1ccccc1)NC1CCCc2ccccc21 (stereo not drawn)	none
CCn1c(SCc2nc3scc(-c4ccccc4)c3c(=O)[nH]2)nnc1-c1cccs1	none
CNC(=S)NNC(=O)c1ccc2c(c1)OCO2	none
COc1ccc(/C=N/NC(=O)c2nc(-c3ccccc3)cc(-c3ccccc3)n2)cc1OC	RAM network inh 10.2
Cc1cc(CSc2ccccc2)ccc1NC(=O)COc1ccccc1	RAM network inh 8.6
C=CCN1C(=O)C2(NNc3ccccc3O2)c2ccccc21 (stereo not drawn)	none
O=c1[nH]cnc2sc3c(c12)CCCC3	none
O=C(N/N=C/c1c(O)n(Cc2ccccc2)c(=O)c2ccccc12)c1cccnc1	none
O=C(c1ccco1)N1CCN(c2ccc(F)cc2)CC1	none
CCn1cc(C(=O)NCCCN(C)c2ccccc2)c(=O)c2cc(S(=O)(=O)N(C)C)ccc21	none
COCCn1c(N)c(N(Cc2ccccc2)C(=O)c2ccc(C#N)cc2)c(=O)[nH]c1=O	none
C=CCSc1nnc(NC(=O)Cc2ccc(OC)c(OC)c2)s1	none
COc1ccc(-c2cc(C(=O)Nc3cc(C)on3)no2)cc1OC	none
CCCN(CCC)S(=O)(=O)c1ccc(Cl)c([N+](=O)[O-])c1	none
CC(C)CCn1c(CN2CCN(Cc3ccccc3)CC2)nc2c1c(=O)[nH]c(=O)n2C	none
O=C(Nc1ccc(Cl)cc1)NC1CCCC1Cc1ccco1 (stereo not drawn)	RAM network inh 8.8
Cc1ccc(/C=c2\sc3nc(-c4cccs4)nn3c2=O)o1	RAM network inh 9.0
Cc1ccc(O)c(-c2cc(C(F)(F)C(F)F)[nH]n2)c1	Arbovirus anti 34
COc1ccc(C)cc1NC(=O)C(OC(=O)c1cc(C)oc1C)c1ccccc1 (stereo not drawn)	RAM network inh 11
Cc1ccc(CNC(=O)CSc2nc(C)cs2)cc1	none
CCN(CC)S(=O)(=O)c1ccc(NC(=O)C2c3ccccc3Oc3ccccc32)cc1	RAM network inh 8.6
O=c1[nH]n2c(=O)c3c([nH]c2c1N=Nc1cccc(Cl)c1)CCC3	Arbovirus anti 34.5
O=C(NCc1ccco1)C(c1cccs1)N(Cc1ccccc1)C(=O)Cn1nnc2ccccc21 (stereo not drawn)	none
COc1ccc(CCCc2nnc(SCc3nc4ccccc4c(=O)[nH]3)n2C)cc1C	none
CCCCN(CC)S(=O)(=O)c1ccc(C(=O)Nc2nnc(-c3cccs3)o2)cc1	RAM network inh 8.6
COc1ccc(N=C2SC(C(=O)Nc3ccc4c(c3)OCO4)CC(=O)N2C)cc1 (stereo not drawn)	none
O=C(Nc1ccc(N2C(=O)C3C4C=CC(C4)C3C2=O)cc1Cl)c1cccs1 (stereo not drawn)	RAM network inh 9.8
O=C1Nc2ccccc2S/C1=C/Nc1cccc(Cl)c1	RAM network inh 8.4
CC1(C)CC(=O)c2c(O)cc(OCc3ccc(Br)cc3)cc2O1	RAM network inh 8.7
COCCNC(=O)C(c1ccc(C)o1)N(Cc1ccc(OC)cc1)C(=O)Cn1nnc2ccccc21 (stereo not drawn)	RAM network inh 10.5
CCOC(=O)NC(Nc1sc2c(c1C(N)=O)CCCC2)(C(=O)OCC)C(F)(F)F (stereo not drawn)	none (no result: ABCB1 inh, ABCG2 block)
C=CCN(c1cccc(C(F)(F)F)c1)S(=O)(=O)c1cccc(C(=O)OCC(=O)Nc2ccccc2)c1	RAM network inh 9.0
Nc1cc(N)c(OCC(F)(F)F)cc1OCC(F)(F)F	none
COc1ccc(C)cc1NC(=O)C(OC(=O)CNC(=O)c1ccc(Oc2ccccc2)cc1)c1ccccc1 (stereo not drawn)	none
O=C1c2ccccc2C(=O)N1CCCCSc1nnnn1-c1ccccc1	RAM network inh 9.3
C=CCNc1nc(-c2ccccc2)nc(-n2ccnc2)n1	none
COC(=O)c1ccc(COc2cc(O)c3c(c2)OC(C)(C)CC3=O)cc1	RAM network inh 10
Cc1cccc(C)c1NC(=O)N1C(C(=O)O)CSC1C(=O)O (stereo not drawn)	none
CCN(CC)C(=O)CSc1nc(-c2cccs2)cc(-c2cccs2)c1C#N	RAM network inh 8.4
CCOC(=O)c1c(-c2ccc(C)c(C)c2)csc1NC(=O)C1CC=CCC1C(=O)O (stereo not drawn)	Arbovirus anti 40.9
Cc1c(Cl)cccc1NC(=O)Nc1ccc(C(N)=O)cc1	none
COc1ccc(-n2cccc2/C=C2\C(=N)N3N=C(c4ccco4)SC3=NC2=O)cc1	Arbovirus anti 39
O=S(=O)(Nc1cccc(S(=O)(=O)N2CCOCC2)c1)c1ccc(Cl)s1	none
Cc1cc(N2CCN(S(=O)(=O)c3ccc(Cl)cc3)CC2)c2ccccc2n1	Arbovirus anti 36
COc1ccccc1-c1ccc(=O)n(CC(=O)NC2CCc3ccccc32)n1 (stereo not drawn)	none
Cc1ccc(C2C=C(c3ccccc3OC(F)F)Nc3ncnn32)cc1 (stereo not drawn)	none
CCOC(=O)c1cnc(SC)nc1Oc1cccc(NC(=O)c2cccc(Cl)c2Cl)c1	RAM network inh 9.4
Nc1nc(CSc2ccc(Cl)cc2)nc(N2CCCCC2)n1	RAM network inh 9.0
Nc1ccc2nc(SCc3ccc([N+](=O)[O-])cc3)sc2c1	none
COc1cccc(N=Nc2c(=O)[nH]n3c(=O)c4c([nH]c23)CCC4)c1	none
CCOc1ccc(C2=Nc3ccccc3C(c3ccc(N4CCOCC4)cc3)=NN2)cc1	none
